From PubChem BioAssay AID720736 (The Scripps Research Institute Molecular Screening Center, 2013)
Activity calls are given as the source filed them.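 Rule for the calls: active = growth inhibition of at least 50% in any replicate; inactive = growth inhibition below 50% in every replicate.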

Test: antiplasmodial activity in infected erythrocytes – cell-based, radiolabel, 3D7, RBCs, Set2, M18AAP inhibitor project, late-stage follow-up (AID 720736)
Conditions: P. falciparum 3D7 in RBCs, 3H-hypoxanthine incorporation, 48 h, at 10 µM, stronger effect = higher value
Outline: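 System: P. falciparum 3D7-infected RBCs / Medium: hypoxanthine-free RPMI, 10% serum / Also added: 3H-hypoxanthine, 0.5 µCi/well / Times: 48 h compound exposure at 37 °C in low-oxygen gas / Measured by: 3H-hypoxanthine uptake by beta counting / Controls: vehicle-treated parasites and uninfected RBCs / Repeats: triplicate wells per compound in one or two runs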

Row | Structure (SMILES) | growth inhibition (run 1) | growth inhibition (run 2)
1 | COc1ccc(C2CCN(c3ccnc4ccccc34)CC2)cc1OC | 1% (inactive) | 
2 | Oc1ccc(CCNc2c3ccccc3nc3ccccc23)cc1 | 95% | 95%
3 | O=C(O)CCCNc1c2ccccc2nc2ccccc12 | 0% (inactive) | 15% (inactive)
4 | NCCNc1c2ccccc2nc2ccccc12 | 100% | 99%
5 | Oc1ccc(CCCNc2c3c(nc4ccccc24)CCCC3)cc1O | 12% (inactive) | 
6 | COc1ccc(CCNc2c3c(nc4ccccc24)CCCC3)cc1OC | 38% (inactive) | 55%
7 | Oc1ccc(CCNc2ccc3ccccc3c2)cc1O | 21% (inactive) | 18% (inactive)
8 | COc1ccc(CCNc2cncc3ccccc23)cc1OC | 65% | 63%
9 | COc1ccc(CCNc2ccnc3cc(Cl)ccc23)cc1OC | 69% | 
10 | CCOc1ccc2nccc(NCCc3ccc(OC)c(OC)c3)c2c1 | 72% | 
11 | Oc1ccc(CCNc2cncc3ccccc23)cc1O | 38% (inactive) | 27% (inactive)
12 | Oc1ccc(CCNC2CCN(Cc3ccccc3)CC2)cc1O | 90% | 95%
13 | CC(Cc1ccc(O)c(O)c1)Nc1ccnc2ccccc12 (stereo unspecified) | 19% (inactive) | 
14 | COc1ccc(CCNC2CCN(Cc3ccccc3)CC2)cc1OC | 88% | 93%
15 | Oc1ccc(CCNc2c3c(nc4ccccc24)CCCC3)cc1O | 90% | 95%
16 | COc1ccc(CCN(C)c2ccncc2)cc1OC | 0% (inactive) | 0% (inactive)
17 | COc1ccc(CCN(C)c2ncnc3ccccc23)cc1OC | 3% (inactive) | 
18 | CCOc1ccc2nccc(N(C)CCc3ccc(OC)c(OC)c3)c2c1 | 15% (inactive) | 
19 | COc1ccc(CCCN2CCN(C)CC2)cc1OC | 0% (inactive) | 
20 | COc1ccc(CCNc2ccnc3c(C)cccc23)cc1OC | 20% (inactive) | 
21 | COc1ccc(C2CCN(c3ccnc4ccccc34)C2)cc1OC (stereo unspecified) | 94% | 
22 | Oc1ccc(CCNC(c2ccccc2)c2ccccc2)cc1O | 47% (inactive) | 57%
23 | COc1ccc(CCNC(=O)c2cc(C)ccc2N)cc1OC | 0% (inactive) | 
24 | CN(CCc1ccc(O)c(O)c1)c1ccnc2c(F)cccc12 | 3% (inactive) | 
25 | Oc1ccc(CCCNc2c3ccccc3nc3ccccc23)cc1O | 91% | 93%
26 | CN1CCN(CCc2ccc(O)c(O)c2)CC1 | 4% (inactive) | 0% (inactive)
27 | COc1ccc(CCNc2ccncc2)cc1OC | 6% (inactive) | 12% (inactive)

Row | Structure (SMILES) | growth inhibition (run 1) | growth inhibition (run 2)
28 | Cc1nc(NCCc2ccc(O)c(O)c2)c2c3c(sc2n1)CCC3 | 0% (inactive) | 
29 | COc1ccc(CCNc2cc(C)nc3ccccc23)cc1OC | 26% (inactive) | 
30 | COc1cc(Br)c(CCNc2c3c(nc4ccccc24)CCCC3)cc1OC | 96% | 
31 | COc1ccc(CCN(C)c2ccnc3c(C)cccc23)cc1OC | 5% (inactive) | 
32 | COc1ccc(CCN2CCN(C)CC2)cc1OC | 0% (inactive) | 5% (inactive)
33 | Oc1ccc(CCNc2cccc3ccccc23)cc1O | 16% (inactive) | 22% (inactive)
34 | Oc1ccc(C2CCN(c3ccnc4ccccc34)CC2)cc1O | 76% | 
35 | CN(CCc1ccc(O)c(O)c1)c1ccnc2ccccc12 | 91% | 95%
36 | Cc1c(OCc2ccccc2)c(=O)ccn1CCNc1c2ccccc2nc2ccccc12 | 94% | 99%
37 | COc1cccc(CCNc2c3ccccc3nc3ccccc23)c1 | 100% | 99%
38 | COc1ccc(CCNc2ccc3ccccc3c2)cc1OC | 0% (inactive) | 3% (inactive)
39 | COc1ccc(CCNC2CCN(C)CC2)cc1OC | 0% (inactive) | 0% (inactive)
40 | O=c1ccn(CCNc2c3ccccc3nc3ccccc23)cc1OCc1ccccc1 | 92% | 84%
41 | COc1ccc(CCNc2ccnc3c(F)cccc23)cc1OC | 26% (inactive) | 
42 | COc1cc(Br)c(CCNc2ccnc3ccccc23)cc1OC | 90% | 
43 | COc1ccc(CCNC(c2ccccc2)c2ccccc2)cc1OC | 0% (inactive) | 
44 | COc1ccc(CNc2c3ccccc3nc3ccccc23)cc1OC | 100% | 99%
45 | COc1ccc(CCCN(C)c2c3ccccc3nc3ccccc23)cc1OC | 17% (inactive) | 
46 | CN(CCc1ccc(O)c(O)c1)c1ncnc2ccccc12 | 1% (inactive) | 
47 | COc1ccc(CCNc2cccc3ccccc23)cc1OC | 9% (inactive) | 20% (inactive)
48 | COc1ccc(CCNc2c3ccccc3nc3ccccc23)cc1 | 100% | 98%
49 | COc1cc(Br)c(CCNc2c3ccccc3nc3ccccc23)cc1OC | 95% | 
50 | Oc1ccc(C2CCCN(c3ccnc4ccccc34)C2)cc1O (stereo unspecified) | 50% | 
51 | Oc1ccc(CCNc2ccnc3ccccc23)cc1O | 89% | 98%
52 | CCN(CCc1ccc(OC)c(OC)c1)c1c2ccccc2nc2ccccc12 | 18% (inactive) | 
53 | Oc1ccc(CCNc2ccnc3c(F)cccc23)cc1O | 0% (inactive) | 
54 | CCN(CC)Cc1cc(Nc2ccnc3cc(Cl)ccc23)ccc1O | 98% | 

Row | Structure (SMILES) | growth inhibition (run 1) | growth inhibition (run 2)
55 | COc1ccc(CCCNc2c3ccccc3nc3ccccc23)cc1OC | 88% | 95%
56 | CN1CCN(CCCc2ccc(O)c(O)c2)CC1 | 5% (inactive) | 0%
57 | CC(C)(CNc1ccnc2ccccc12)c1ccc(O)c(O)c1 | 35% (inactive) | 
58 | COc1ccc(CCCNc2c3c(nc4ccccc24)CCCC3)cc1OC | 4% (inactive) | 
59 | Oc1ccc(CCNc2ccnc3cc(Cl)ccc23)cc1O | 92% | 
60 | COc1ccc(CCN2CCc3ccccc3C2)cc1OC | 0% (inactive) | 3% (inactive)
61 | Oc1ccc(CCN2CCc3ccccc3C2)cc1O | 52% | 62%
62 | Cc1cccc2c(N(C)CCc3ccc(O)c(O)c3)ccnc12 | 5% (inactive) | 
63 | COc1ccc(CCN(C)c2ccnc3ccccc23)cc1OC | 95% | 94%
64 | CN(CCCc1ccc(O)c(O)c1)c1c2ccccc2nc2ccccc12 | 21% (inactive) | 
65 | O=C(O)CCCCNc1c2ccccc2nc2ccccc12 | 27% (inactive) | 20% (inactive)
66 | CN(CCc1ccc(O)c(O)c1)c1c2ccccc2nc2ccccc12 | 5% (inactive) | 
67 | CCN(CCc1ccc(O)c(O)c1)c1c2ccccc2nc2ccccc12 | 20% (inactive) | 
68 | CN(CCc1ccc(O)c(O)c1)c1ccncc1 | 3% (inactive) | 13% (inactive)
69 | CN(CCc1ccc(O)c(O)c1)c1ccnc2cc(Cl)ccc12 | 0% (inactive) | 
70 | COc1ccc(CCN(C)c2c3ccccc3nc3ccccc23)cc1OC |  | 98%
71 | COc1ccc(CCNc2c3ccccc3nc3ccccc23)cc1OC | 98% | 100%
72 | COc1ccc(CCN(C)c2ccnc3cc(Cl)ccc23)cc1OC | 97% | 92%
73 | Oc1cccc(CCNc2ccnc3ccccc23)c1O | 97% | 
74 | Oc1ccc(C2CCN(c3ccnc4ccccc34)C2)cc1O (stereo unspecified) | 95% | 
75 | Cc1cc(N(C)CCc2ccc(O)c(O)c2)c2ccccc2n1 | 6% (inactive) | 
76 | CN(CCCc1ccc(O)c(O)c1)c1ccnc2ccccc12 | 0% (inactive) | 
77 | COc1ccc(CCN(C)c2ccnc3c(F)cccc23)cc1OC | 5% (inactive) | 
78 | COc1ccc(CCNc2c3c(nc4ccc(C)cc24)CCCC3)cc1OC | 27% (inactive) | 
79 | Cc1cccc2c(NCCc3ccc(O)c(O)c3)ccnc12 | 56% | 
80 | COc1ccc(CCNc2ncnc3ccccc23)cc1OC | 5% (inactive) | 
